According to ChEMBL document CHEMBL3351542, “Nonpeptide small molecule agonist and antagonist original leads for neuropeptide FF1 and FF2 receptors” (J Med Chem, 2014):
Active and inactive are the calls of the source. The rule behind the calls is not given here. Square brackets hold non-standard residues; d marks the D form. Peptide text beside a SMILES is read from it. NMeF = CN[C@@H](Cc1ccccc1)C(=O)O

Tests used:
[1] = molecular target: T1, Neuropeptide FF receptor 2 (Homo sapiens, UniProt Q9Y5X5); test: Displacement of [3H]EYF from human NPFF2 receptor expressed in CHO cells after 1 hr by liquid scintillation counting analysis; format: cell-based
[2] = molecular target: T2, Neuropeptide FF receptor 1 (Homo sapiens, UniProt Q9GZQ6); test: Displacement of [3H]NPVF from human NPFF1 receptor expressed in CHO cells after 1 hr by liquid scintillation counting analysis; format: cell-based
[3] = molecular target: T2, Neuropeptide FF receptor 1; test: Antagonist activity at human NPFF1 receptor expressed in CHO cells assessed as reversal of NPVF-induced inhibition of intracellular cAMP accumulation after 10 mins by liquid scintillation counting analysis relative to control; format: functional, cell-based
[4] = molecular target: T1, Neuropeptide FF receptor 2; test: Antagonist activity at human NPFF2 receptor expressed in CHO cells assessed as reversal of 1DMe-induced inhibition of intracellular cAMP accumulation after 10 mins by liquid scintillation counting analysis relative to control; format: functional, cell-based
[5] = molecular target: T1, Neuropeptide FF receptor 2; test: Agonist activity at human NPFF2 receptor expressed in CHO cells assessed as inhibition of forskolin-induced intracellular cAMP accumulation by liquid scintillation counting analysis; format: functional, cell-based
Homo sapiens [6] = species on record: Homo sapiens; test: Selectivity ratio of Ki for human NPFF2 receptor to Ki for human NPFF1 receptor
Homo sapiens [7] = species on record: Homo sapiens; test: Selectivity ratio of Ki for human NPFF1 receptor to Ki for human NPFF2 receptor
[8] = molecular target: T1, Neuropeptide FF receptor 2; test: Displacement of [125I]EYF from human NPFF2 receptor expressed in CHO cells after 1 hr by liquid scintillation counting analysis; format: cell-based
Outline: (§1)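 Competition binding on CHO membranes stably expressing hNPFF1-R ([125I]YVP) or hNPFF2-R ([125I]EYF). Ki reported as mean ± SEM of two to four experiments in duplicate.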

[9] = molecular target: T2, Neuropeptide FF receptor 1; test: Displacement of [125I]YVP from human NPFF1 receptor expressed in CHO cells after 1 hr by liquid scintillation counting analysis; format: cell-based; outline: as §1
[10] = molecular target: T2, Neuropeptide FF receptor 1; test: Agonist activity at human NPFF1 receptor expressed in CHO cells assessed as inhibition of forskolin-induced intracellular cAMP accumulation by liquid scintillation counting analysis; format: functional, cell-based
Outline: (§2)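 Stably transfected CHO cells (200000) seeded overnight, labelled 1 h at 37 °C with [3H]adenine plus 0.1 μM adenine, rinsed in HEPES-Krebs-Ringer pH 7.4. Compound alone added with forskolin (20 μM in the added solution), IBMX and Ro-20 1724; 10 min at 37 °C, stopped with HCl. [3H]cAMP isolated on acid alumina columns, scintillation counted. Duplicates, two to four experiments.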

Homo sapiens [11] = species on record: Homo sapiens; test: Selectivity for human NPFF2 receptor over human NPFF1 receptor
[12] = molecular target: T1, Neuropeptide FF receptor 2; test: Agonist activity at human NPFF2 receptor expressed in CHO cells at 10 uM after 60 mins by [35S-GTPgammaS] binding assay relative to control; format: functional, cell-based
Outline: (§3)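 CHO cell membranes stably expressing hNPFF1-R (1.5 μg protein) or hNPFF2-R (0.7 μg). 60 min at 30 °C in 20 mM HEPES pH 7.4, 20 mM NaCl, 3 mM MgCl2, 0.1% BSA, saponin, GDP 0.1 μM (NPFF1) or 1 μM (NPFF2), 0.066 nM [35S]GTPγS; filtration, scintillation counting. Compound at 10 μM; % stimulation over basal, compared with 1DMe 10 μM. Two–four experiments in duplicate.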

[13] = molecular target: T2, Neuropeptide FF receptor 1; test: Agonist activity at human NPFF1 receptor expressed in CHO cells at 10 uM after 60 mins by [35S-GTPgammaS] binding assay relative to control; format: functional, cell-based; outline: as §3
[14] = molecular target: T1, Neuropeptide FF receptor 2; test: Antagonist activity at human NPFF2 receptor expressed in CHO cells assessed as inhibition of forskolin-induced intracellular cAMP accumulation at 10 to 30 uM after 10 mins by liquid scintillation counting analysis relative to control; format: functional, cell-based
Outline: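 At hNPFF2 CHO cells, compound alone tested at 10 and 30 μM in the forskolin-stimulated [3H]cAMP accumulation assay (10 min, 37 °C, IBMX and Ro-20 1724 present, alumina column isolation). Read-out is % inhibition of cAMP accumulation.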

[15] = molecular target: T1, Neuropeptide FF receptor 2; test: Agonist activity at human NPFF2 receptor expressed in CHO cells assessed as inhibition of forskolin-induced intracellular cAMP accumulation up to 1 uM by liquid scintillation counting analysis; format: functional, cell-based; outline: as §2
[16] = molecular target: T2, Neuropeptide FF receptor 1; test: Agonist activity at human NPFF1 receptor expressed in CHO cells assessed as inhibition of forskolin-induced intracellular cAMP accumulation up to 1 uM by liquid scintillation counting analysis; format: functional, cell-based; outline: as §2
[17] = molecular target: T1, Neuropeptide FF receptor 2; test: Partial agonist activity at human NPFF2 receptor expressed in CHO cells assessed as inhibition of forskolin-induced intracellular cAMP accumulation at >1 uM by liquid scintillation counting analysis; format: functional, cell-based; outline: as §2
[18] = molecular target: T2, Neuropeptide FF receptor 1; test: Partial agonist activity at human NPFF1 receptor expressed in CHO cells assessed as inhibition of forskolin-induced intracellular cAMP accumulation at >1 uM by liquid scintillation counting analysis; format: functional, cell-based; outline: as §2
[19] = molecular target: T1, Neuropeptide FF receptor 2; test: Antagonist activity at human NPFF2 receptor expressed in CHO cells assessed as reversal of 1DMe-induced inhibition of intracellular cAMP accumulation at 10 to 30 uM after 10 mins by liquid scintillation counting analysis relative to control; format: functional, cell-based

T2 sequence (Q9GZQ6 whole entry): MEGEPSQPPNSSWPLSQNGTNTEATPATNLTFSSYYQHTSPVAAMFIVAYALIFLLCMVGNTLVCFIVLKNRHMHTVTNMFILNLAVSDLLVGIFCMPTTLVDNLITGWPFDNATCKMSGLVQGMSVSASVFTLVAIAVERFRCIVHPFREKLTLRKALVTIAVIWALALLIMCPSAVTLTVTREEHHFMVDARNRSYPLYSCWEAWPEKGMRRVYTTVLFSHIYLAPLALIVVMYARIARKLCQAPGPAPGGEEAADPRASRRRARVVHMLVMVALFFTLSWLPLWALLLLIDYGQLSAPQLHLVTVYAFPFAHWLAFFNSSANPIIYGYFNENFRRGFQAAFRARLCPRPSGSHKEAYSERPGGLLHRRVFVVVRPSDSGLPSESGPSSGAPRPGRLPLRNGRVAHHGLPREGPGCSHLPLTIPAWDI
T1 sequence (Q9Y5X5 whole entry): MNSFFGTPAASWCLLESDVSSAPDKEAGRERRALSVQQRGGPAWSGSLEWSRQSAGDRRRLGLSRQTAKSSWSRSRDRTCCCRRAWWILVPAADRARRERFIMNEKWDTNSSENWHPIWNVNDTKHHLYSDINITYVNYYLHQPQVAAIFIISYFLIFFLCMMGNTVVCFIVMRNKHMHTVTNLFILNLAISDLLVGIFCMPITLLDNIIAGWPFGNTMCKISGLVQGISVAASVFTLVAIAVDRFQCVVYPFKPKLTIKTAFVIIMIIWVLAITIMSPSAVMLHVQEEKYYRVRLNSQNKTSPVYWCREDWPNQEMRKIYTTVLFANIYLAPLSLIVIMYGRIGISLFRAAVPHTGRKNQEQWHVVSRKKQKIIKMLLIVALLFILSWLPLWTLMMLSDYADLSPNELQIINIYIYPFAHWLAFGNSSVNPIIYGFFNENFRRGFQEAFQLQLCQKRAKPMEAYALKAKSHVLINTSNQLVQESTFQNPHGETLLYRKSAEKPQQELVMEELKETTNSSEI

N=C(N)NCC(=O)NCC1(Cc2cccc3ccccc23)CCN(Cc2ccccc2)CC1 was tested, and the Ki [1] was 30 nM, the Ki [2] was 112 nM and the Activity [3] was “Dose-dependent effect”. The EC50 [3] was 2600 nM, the Emax [3] was 56.2% and the EC50 [4] was 645 nM. It also gave an Emax [4] of 22%.

For N=C(N)NCC(=O)NCC1(Cc2ccccc2)CCN(Cc2ccccc2)CC1, the EC50 [5] was > 1000 nM, the Ki [1] was 84 nM and the Ki [2] was 417 nM.

With COc1cccc(NC2(CNC(=O)CNC(=N)N)CCN(Cc3ccccc3)CC2)c1 the Ratio Ki (Homo sapiens [6]) was 4.4, the Ki [1] was 884 nM and the Ki [2] was 201 nM.

For N=C(N)NCC(=O)NCC1(Nc2ccccc2)CCN(Cc2ccc(Br)cc2)CC1, the Ratio Ki (Homo sapiens [6]) was 4, the Ki [1] was 454 nM and the Ki [2] was 112 nM.

For N=C(N)NCC(=O)NCC1(Nc2ccccc2)CCN(CC2CCCCC2)CC1, the Ki [1] was 298 nM, the Ratio Ki (Homo sapiens [7]) was 5.5 and the Ki [2] was 1640 nM.

N=C(N)NCCC(=O)NCC1(Nc2ccccc2)CCN(Cc2ccccc2)CC1 gave a Ratio Ki (Homo sapiens [6]) of 6, a Ki [1] of 2910 nM and a Ki [2] of 441 nM.

N=C(N)NCC(=O)NCC1(Nc2ccccc2)CCNCC1 gave a Ki [1] of 2760 nM and a Ki [2] of 15100 nM.

For N=C(N)NCCC[C@H](N)C(=O)NCC1(Nc2ccccc2)CCN(CCc2ccccc2)CC1, the Ki [8] was 1690 nM and the Ki [9] was 2910 nM.

In the case of COc1cc(NC2(CNC(=O)CNC(=N)N)CCN(Cc3ccccc3)CC2)cc(OC)c1, the EC50 [10] is reported as > 10000 nM, the Ki [1] is reported as 987 nM and the Ki [2] is reported as 114 nM.

With N=C(N)NCC(=O)NCC1(Cc2ccc(Cl)c(Cl)c2)CCN(Cc2ccccc2)CC1 the Ki [1] was 82 nM, the Ratio Ki (Homo sapiens [7]) was 5.3 and the Ki [2] was 432 nM.

In the case of N=C(N)NCCC[C@H](N)C(=O)NCC1CCN(Cc2ccccc2)CC1, the Ki [8] is reported as 7580 nM and the Ki [9] is reported as > 5000 nM.

With CN1CCC(CNC(=O)[C@@H](N)CCCNC(=N)N)(Nc2ccccc2)CC1 the Ki [8] was > 5000 nM and the Ki [9] was > 5000 nM.

N=C(N)NCC(=O)NCC1(Nc2ccc(Cl)c(Cl)c2)CCN(Cc2ccccc2)CC1 showed a Ratio Ki (Homo sapiens [6]) of 2.1, a Ki [1] of 409 nM and a Ki [2] of 191 nM.

Compound N=C(N)NCC(=O)NCC1(Cc2ccc(-c3ccccc3)cc2)CCN(Cc2ccccc2)CC1 has a Ratio Ki (Homo sapiens [6]) of 3, a Ki [1] of 910 nM and a Ki [2] of 296 nM.

For N=C(N)NCC(=O)NCC1(Nc2ccccc2)CCN(Cc2ccc3ccccc3c2)CC1, the Ratio Ki (Homo sapiens [6]) was 3.6, the Ki [1] was 504 nM and the Ki [2] was 141 nM.

With N=C(N)NCC(=O)NCC1(Cc2ccc3ccccc3c2)CCN(Cc2ccccc2)CC1 the Ki [1] was 205 nM, the Ratio Ki (Homo sapiens [7]) was 1.5 and the Ki [2] was 316 nM.

H-AGEGLSSPFWSLAAPQRF-NH2 gave a Selectivity ratio (Homo sapiens [11]) of 10.1.

Compound N=C(N)NCC(=O)NCC1(c2ccccc2)CCN(Cc2ccccc2)CC1 has a Ratio Ki (Homo sapiens [6]) of 6.9, a Ki [1] of 3500 nM and a Ki [2] of 511 nM.

In the case of CN1CCC(CNC(=N)N)(Nc2ccccc2)CC1, the Ki [8] is reported as > 5000 nM and the Ki [9] is reported as > 5000 nM.

N=C(N)NCCC[C@H](N)C(=O)NCC1(Nc2ccccc2)CCN(Cc2ccccc2)CC1 gave a Ki [8] of 1050 nM, a Ki [9] of 487 nM and an Emax [12] of 184%. It also gave an Emax [13] of 36%.

With N=C(N)NCC(=O)NCC1(Nc2ccccc2)CCN(Cc2cccc3ccccc23)CC1 the Ki [1] was 129 nM, the Ratio Ki (Homo sapiens [7]) was 4.2 and the Ki [2] was 538 nM.

For N=C(N)NCC(=O)NCC1(Nc2ccccc2)CCN(CCc2ccccc2)CC1, the Ki [1] was 330 nM, the Ratio Ki (Homo sapiens [7]) was 3.2 and the Ki [2] was 1060 nM.

N=C(N)NCCC[C@H](N)C(=O)NCC1(Nc2ccccc2)CCN(Cc2ccc3ccccc3c2)CC1 was tested, and the Ki [8] was 304 nM, the Ki [9] was 479 nM and the Ratio Ki (Homo sapiens [7]) was 1.6.

For N=C(N)NCC1(Nc2ccccc2)CCN(CCc2ccccc2)CC1, the Ki [8] was 2770 nM and the Ki [9] was 2960 nM.

In the case of N=C(N)NCC(=O)NCC1(Nc2cccc3ccccc23)CCN(Cc2ccccc2)CC1, the EC50 [10] is reported as > 10000 nM, the Ki [1] is reported as 309 nM and the Ki [2] is reported as 94 nM.

For “H-SLNFEELKDWGPKNVIKMSTPAVNKMPHSFANLPLRF-NH2”, the Selectivity ratio (Homo sapiens [11]) was 1.2.

For N=C(N)NCC1(Nc2ccccc2)CCN(Cc2ccccc2)CC1, the Ki [8] was 6620 nM and the Ki [9] was 1880 nM.

Work on N=C(N)NCC(=O)NCC1(CCc2ccccc2)CCN(Cc2ccccc2)CC1 yielded a Ratio Ki (Homo sapiens [6]) of 3, a Ki [1] of 465 nM and a Ki [2] of 151 nM.

For CC(C)C[C@H](NC(=O)[C@H](N)Cc1ccc(O)cc1)C(=O)N(C)[C@@H](Cc1ccccc1)C(=O)N[C@@H](CCC(N)=O)C(=O)N1CCC[C@H]1C(=O)N[C@@H](CCC(N)=O)C(=O)N[C@@H](CCCNC(=N)N)C(=O)N[C@@H](Cc1ccccc1)C(N)=O (H-[dY]L[NMeF]QPQRF-NH2), the Ki ([9]; cho) was 4 nM.

For N=C(N)NCC(=O)NCC1(Nc2ccccc2)CCN(Cc2ccccc2)CC1, the Emax [14] was 20%, the Activity [15] was “Active” and the Activity [16] was “Active”. The Activity [17] was “inactive”, the Ki [1] was 405 nM and the Activity [18] was “inactive”. It also gave a Ki [2] of 319 nM, an EC50 [3] of 22000 nM and an Emax [3] of 83%. For the same compound, the inhibition [19] was “Active”.

CC(C)C[C@H](NC(=O)[C@H](Cc1ccccc1)NC(=O)[C@H](C)NC(=O)[C@H](CCC(N)=O)NC(=O)[C@@H](N)CO)C(=O)N[C@@H](Cc1ccccc1)C(=O)N[C@@H](CCC(N)=O)C(=O)N1CCC[C@H]1C(=O)N[C@@H](CCC(N)=O)C(=O)N[C@@H](CCCNC(=N)N)C(=O)N[C@@H](Cc1ccccc1)C(N)=O was tested, and the Selectivity ratio (Homo sapiens [11]) was 10.7.

For N=C(N)NCCNC(=O)C1(Nc2ccccc2)CCN(Cc2ccccc2)CC1, the Ki [1] was 1430 nM, the Ki [2] was 81 nM and the Activity [3] was “Dose-dependent effect”. For the same compound, the EC50 [3] was 3520 nM and the Emax [3] was 68%.

Compound COC(=O)c1ccc(CN2CCC(CNC(=O)CNC(=N)N)(Nc3ccccc3)CC2)cc1 has a Ratio Ki (Homo sapiens [6]) of 4.5, a Ki [1] of 1510 nM and a Ki [2] of 340 nM.
